Test results as given in ChEMBL document CHEMBL2034820, “Discovery, synthesis, and biological evaluation of novel pyrrole derivatives as highly selective potassium-competitive acid blockers” (Bioorg Med Chem, 2012).
pIC50: −log10 of the molar value. Activity calls are given as the source filed them. The calls are words filed in the database; no cut-off is given here.

Assays:
Rattus norvegicus [1] = test: Inhibition of histamine-induced gastric acid secretion in Jcl:Sprague-Dawley rat at 10 mg/kg, iv administered 3 mins before histamine challenge measured after 3 hrs relative to control; format: functional; conditions: Stomach
Method in brief: (§1)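 Seven-week-old male SD rats, fasted 24 h with free water, anesthetized with urethane 1.2 g/kg ip and pylorus-ligated. Drug or vehicle given iv just after ligation; histamine 2HCl 30 mg/kg sc 3 min later. After 3 h, gastric contents were centrifuged and titrated to pH 7.0 with 0.1 mol/L NaOH. Total 3 h acid output compared with vehicle.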

[2] = Inhibition of H+/K+ATPase in pig gastric microsomes assessed as liberation of inorganic phosphate from ATP hydrolysis after 30 mins; parameters: species or system Sus scrofa, Stomach, Microsome
Method in brief: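 Porcine gastric mucosal microsomes (Ficoll-interface fraction, stored at -80 C) in 50 mmol/L HEPES-Tris pH 6.5 with 5 mmol/L MgCl2, valinomycin, ±10 mmol/L KCl. Preincubated with compound at 37 C for 30 min, then started by adding 2 mmol/L ATP solution. Stopped with malachite green; Pi read at 620 nm. K+-dependent activity from ± K+ difference; IC50 by sigmoidal dose-response fit.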

[3] = Inhibition of Na+/K+ ATPase in pig cerebral cortex; format: tissue-based, Sus scrofa
Method in brief: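 Otherwise run as the gastric H+,K+-ATPase assay: compound preincubation at 37 C for 30 min, ATP-started reaction, malachite green phosphate read-out at 620 nm.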

Rattus norvegicus [4] = test: Inhibition of histamine-induced gastric acid secretion in Jcl:Sprague-Dawley rat at 1 mg/kg, iv administered 3 mins before histamine challenge measured after 3 hrs relative to control; format: functional; conditions: Stomach; method in brief: as §1
Canis familiaris [5] = test: Inhibition of histamine-stimulated gastric acid secretion in heidenhain pouch dog at 1 mg/kg, po prestimulated with histamine 1 day before compound treatment and 1, 3, 6 and 24 hrs post compound treatment measured every 30 mins for 3 times; format: functional, organism-based; parameters: dose 1 mg/kg; conditions: Canis lupus familiaris, Stomach
Method in brief: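 Dogs dosed orally in a blinded design (0.2 mL/kg), with vehicle controls. Histamine 2HCl injected sc. Pouch gastric juice collected as three consecutive 30 min periods after each histamine dose. Volume measured, and acid titrated to pH 7.0 with 0.1 mol/L NaOH. Total 90 min acid output at each time expressed as % of pre-dosing value.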

Canis familiaris [6] = test: Inhibition of histamine-stimulated gastric acid secretion in heidenhain pouch dog at 1 mg/kg, po prestimulated with histamine 1 day before compound treatment and 1, 3, 6 and 24 hrs post compound treatment measured after 24 hrs; format: functional, organism-based; parameters: dose 1 mg/kg; conditions: Canis lupus familiaris, Stomach
Method in brief: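 Heidenhain pouch dogs dosed orally (0.2 mL/kg), blinded. Histamine 2HCl given sc 1 day before and at 1, 3, 6 and 24 h post-dose. Pouch juice collected over three consecutive 30 min periods and titrated to pH 7.0 with 0.1 mol/L NaOH. 90 min acid output expressed as % of the pre-dosing value.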

Sus scrofa [7] = species on record: Sus scrofa; test: Reversible inhibition of H+/K+ATPase in pig gastric microsomes assessed as liberation of inorganic phosphate from ATP hydrolysis at 0.1 uM incubated for 20 mins measured after compound washout; conditions: Stomach, Microsome
Method in brief: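 Gastric microsomes incubated with compound (1% DMSO final) at 37 C for 30 min in 50 mmol/L HEPES-Tris pH 6.5, 5 mmol/L MgCl2, 10 mmol/L KCl. Activity measured on an aliquot and on the remainder after washout (30 kDa ultrafiltration, resuspended compound-free). Reaction started with 2 mmol/L ATP, run at 37 C for 20 min; malachite green phosphate read-out; % of 1% DMSO vehicle, n = 2.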

Sus scrofa [8] = species on record: Sus scrofa; test: Competitive inhibition of H+/K+ATPase in pig gastric microsomes by Lineweaver-Burk plot analysis; conditions: Stomach, Microsome

| Compound | pIC50 [2] | inhibition in vivo at 1 mg/kg (Rattus norvegicus [4]) | also measured |
| --- | --- | --- | --- |
| CNCc1cc(-c2ccccc2)n(Cc2ccccc2)c1 | 6.29 |  | inhibition in vivo at 10 mg/kg (Rattus norvegicus [1]): 84% |
| CNCc1cc(-c2ccccc2)n(S(=O)(=O)c2ccc(OC)cc2)c1 | 7.52 | 95% | pIC50 [3]: < 5.00; inhibition (Canis familiaris [5]): Active; inhibition (Canis familiaris [6]): Active |
| CNCc1cc(-c2ccccc2)n(S(=O)(=O)c2ccccc2)c1 | 8.03 | 96% | pIC50 [3]: < 5.00 |
| CCNCc1cc(-c2ccc3c(c2)OCO3)n(S(=O)(=O)c2ccc(C)cc2)c1 | 6.27 |  | inhibition in vivo at 10 mg/kg (Rattus norvegicus [1]): 39% |
| CNCc1cc(C2CC2)n(S(=O)(=O)c2ccccc2)c1 | 5.82 |  |  |
| Cc1ccc(S(=O)(=O)n2cc(CN)cc2-c2ccccc2)cc1 | 6.07 |  |  |
| CNC(C)c1cc(-c2ccccc2)n(S(=O)(=O)c2ccc(C(F)(F)F)cc2)c1 (stereo unspecified) | 5.64 | -4% |  |
| COCc1cc(-c2ccccc2)n(S(=O)(=O)c2ccc(C)cc2)c1 | < 5.00 |  | inhibition in vivo at 10 mg/kg (Rattus norvegicus [1]): -3% |
| CCCCS(=O)(=O)n1cc(CNC)cc1-c1ccccc1 | 6.08 |  |  |
| CNCc1cc(-c2ccccc2)n(C(=O)c2ccccc2)c1 | < 5.00 |  |  |
| CNCc1cn(S(=O)(=O)c2ccccc2)c(-c2ccccc2)c1C | 7.54 | 95% | pIC50 [3]: < 5.00 |
| CNCc1cc(-c2ccccc2)n(S(=O)(=O)c2ccccc2)c1C | 7.60 | 77% | pIC50 [3]: < 5.00 |
| Cc1ccc(S(=O)(=O)n2cc(C(N)=O)cc2-c2ccccc2)cc1 | < 5.00 |  |  |
| CNCc1cc(-c2ccccc2)n(S(=O)(=O)c2ccc(C(F)(F)F)cc2)c1 | 6.96 | 73% |  |
| CCNCc1cc(-c2ccccc2)n(S(=O)(=O)c2ccc(C)cc2)c1 | 6.19 |  | inhibition in vivo at 10 mg/kg (Rattus norvegicus [1]): 53% |
| CN(C)Cc1cc(-c2ccccc2)n(S(=O)(=O)c2ccc(C(F)(F)F)cc2)c1 | 6.15 |  | inhibition in vivo at 10 mg/kg (Rattus norvegicus [1]): 59% |
| CNCc1cc(-c2ccccc2)n(S(=O)(=O)c2ccc(C)cc2)c1 | 7.26 | 66% | pIC50 [3]: < 5.00; inhibition (Sus scrofa [7]): Active; inhibition (Sus scrofa [8]): Active |
| Cc1c(OCC(F)(F)F)ccnc1C[S+]([O-])c1nc2ccccc2[nH]1 (stereo unspecified) |  |  | inhibition (Canis familiaris [5]): Active |
| CNCc1cc(-c2ccccc2)n(S(=O)(=O)c2ccccc2)c1Cl | 7.40 | 49% | pIC50 [3]: < 5.00 |
| CNCc1cc(-c2ccccc2)n(S(C)(=O)=O)c1 | < 5.00 |  | inhibition in vivo at 10 mg/kg (Rattus norvegicus [1]): 27% |
| CCCCc1cc(CNC)cn1S(=O)(=O)c1ccccc1 | 6.60 | -8% |  |
